From ChEMBL document CHEMBL3232716, “Tailoring cytotoxicity of antimicrobial peptidomimetics with high activity against multidrug-resistant Escherichia coli” (J Med Chem, 2014) come the findings set out here.

The test system of one data set is Acinetobacter baumannii. Put plainly: Antibacterial activity against multidrug-resistant Acinetobacter baumannii clinical isolate E2-1228625 after 18 hrs by microdilution broth method. Format: functional.
For a further data set, the system named is Staphylococcus aureus. Put plainly: Antibacterial activity against methicillin-resistant Staphylococcus aureus ATCC 33591 after 18 hrs by microdilution broth method. Format: functional. The procedure, abridged: (§1)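 CLSI broth microdilution. […] Incubated 35 °C in ambient air for 18 h. MIC taken as the lowest concentration with no visible growth versus the compound-free control. Reported as median and range of three independent biological replicates run on separate days.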

A further data set relates to HeLa. Put plainly: Cytotoxicity against human HeLa cells after 1 hr by MTS/PMS assay. The data set is classed as cell-based. A digest of the protocol: (§2)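 Monolayers (passage 4–10) grown ~21–25 h to ~90% confluence. Seeding per well: HeLa 8000, HepG2 23 000, NIH 3T3 22 000, IEC-6 16 000, Caco-2 25 000. Cells washed with HBSS/10 mM Hepes pH 7.4 and exposed 1 h at 37 °C, 50 rpm, to compound 0–2000 μM in culture medium. MTS 240 μg/mL/PMS 2.4 μg/mL for 1.5–4 h, A492. Viability referenced to SDS and untreated controls; IC50 from one biological replicate in triplicate.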

Another data set deals with Caco-2. Put plainly: Cytotoxicity against human Caco2 cells after 1 hr by MTS/PMS assay. Format: cell-based. The following applies: Caco-2, 1 h. The procedure, abridged: as §2
Another data set deals with HepG2. Put plainly: Cytotoxicity against human HepG2 cells after 1 hr by MTS/PMS assay. Format: cell-based. The following applies: HepG2, 1 h. The procedure, abridged: as §2
Data set [1] in a line: Cytotoxicity against rat IEC-6 cells after 1 hr by MTS/PMS assay. Format: cell-based. The following applies: IEC-6, 1 h. A digest of the protocol:
as §2

A short description of data set [2]: Cytotoxicity against mouse NIH/3T3 cells after 1 hr by MTS/PMS assay. Format: cell-based. Particulars: NIH3T3, 1 h. A digest of the protocol:
as §2

The test system of the next data set is HUVEC. Put plainly: Cytotoxicity against HUVEC after 1 hr by MTS/PMS assay. The data set is classed as cell-based. The following applies: Homo sapiens. The procedure, abridged:
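HUVEC seeded at 15 000 cells/well on collagen-coated wells (0.6 μg/cm2), passage 4–10, grown to ~90% confluence over 21–25 h. Cells exposed to compound (0–2000 μM) in F-12K medium for 1 h at 37 °C. MTS 240 μg/mL with PMS 9.6 μg/mL in HBSS for 1.5–4 h, then A492. Viability referenced to 0.2% SDS and untreated cells; IC50 reported.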

Data set [3] is described as follows: Hemolytic activity in human RBC after 1 hr. The data set is classed as ADME, cell-based. The following applies: Erythrocyte. The procedure, abridged:
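Fresh human erythrocytes washed in PBS pH 7.4. A 0.5% v/v suspension was mixed 1:1 with 2-fold dilutions of compound (8–1024 μM) and incubated 1 h at 37 °C, then centrifuged. Supernatant hemoglobin read at OD414. Melittin 400 μg/mL set 100% lysis and PBS set 0%. Value is the concentration giving 50% lysis.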

Data set [4] can be described thus: Binding affinity to synthetic POPC/POPG liposomal membrane at 20 uM by circular dichroism analysis. The following applies: artificial membrane. The data set is classed as physicochemical. The procedure, abridged:
(§3)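 CD spectra recorded with 20 μM test compound and 2 mM liposomes in 10 mM Tris buffer, pH 7.5. Liposomes were roughly 100 nm: POPC/POPG 7:3 (bacterial model) or POPC/POPG/cholesterol 5:3:2 (mammalian model). Lipid concentration was standardized by enzymatic phospholipid colorimetric assay.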

A short description of data set [5]: Binding affinity to cholesterol containing synthetic POPC/POPG liposomal membrane at 20 uM by circular dichroism analysis. Format: physicochemical. Particulars: artificial membrane. A digest of the protocol:
as §3
On the technique in general: Circular dichroism is the unequal absorption of left and right circularly polarised light.

For data set [6], the system named is Escherichia coli. Put plainly: Antibacterial activity against Escherichia coli ATCC 25922 after 18 hrs by microdilution broth method. Format: functional. The procedure, abridged: as §1
In data set [7] the test system is Escherichia coli. Put plainly: Antibacterial activity against extended-spectrum beta-lactamase producing multidrug-resistant and colistin-susceptible Escherichia coli CTX-M-15 clinical isolate Aar 11 after 18 hrs by microdilution broth method. Format: functional.
For data set [8], the system named is Escherichia coli. Put plainly: Antibacterial activity against NDM-1 producing Escherichia coli clinical isolate 74859898 after 18 hrs by microdilution broth method. The data set is classed as functional. (Broth dilution looks for growth in wells or tubes with falling amounts of substance.)
Another data set relates to Enterococcus faecium. Put plainly: Antibacterial activity against vancomycin-resistant Enterococcus faecium ATCC 700221 after 18 hrs by microdilution broth method. The following applies: ATCC 700221, 18 h.
Another data set deals with Enterococcus faecalis. Put plainly: Antibacterial activity against vancomycin-resistant Enterococcus faecalis ATCC 700221 after 18 hrs by microdilution broth method. Format: functional. The procedure, abridged: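 CLSI broth microdilution. Incubated 35 °C in ambient air for 18 h. MIC taken as the lowest concentration with no visible growth versus the compound-free control. Reported as median and range of three independent biological replicates run on separate days.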

The mark [9] stands for this setting: clinical isolate E2-1228625, 18 h.
Where [10] appears, read: clinical isolate 74859898, 18 h.

pIC50: −log10 of the molar value. In brackets after ≈: the same amount, converted by molar mass. Square brackets hold non-standard residues; d marks the D form. Peptide text beside a SMILES is read from it. hArg = N=C(N)NCCCC[C@H](N)C(=O)O; Nphe = O=C(O)CNCc1ccccc1

Take `CC(=O)N[C@@H](CCCCN)C(=O)N(CCC(=O)N[C@@H](CCCCNC(=N)N)C(=O)N(CCC(=O)N[C@@H](CCCCN)C(=O)N(CCC(=O)N[C@@H](CCCCNC(=N)N)C(=O)N(CCC(=O)N[C@@H](CCCCN)C(=O)N(CCC(=O)N[C@@H](CCCCNC(=N)N)C(=O)N(CCC(=O)N[C@@H](CCCCN)C(=O)N(CCC(N)=O)Cc1ccccc1)Cc1ccccc1)Cc1ccccc1)Cc1ccccc1)Cc1ccccc1)Cc1ccccc1)Cc1ccccc1`: the MIC stood at 4 µM (≈ 8.84 µg/mL) with Acinetobacter baumannii (setting [9]); 16 µM (≈ 35.4 µg/mL) in the data set with Staphylococcus aureus (ATCC 33591, 18 h); 1 µM (≈ 2.21 µg/mL) against Escherichia coli [6] (ATCC 25922, 18 h); 1 µM (≈ 2.21 µg/mL) against Escherichia coli [7] (CTX-M-15, 18 h); 1 µM (≈ 2.21 µg/mL) against Escherichia coli [8] (setting [10]); 16 µM (≈ 35.4 µg/mL) against Enterococcus faecium. Also, the pIC50 with HeLa is 4.11; in the data set with Caco-2 it was 3.45; in the data set on HepG2, 3.94; in data set [1], 3.58; in [2], 3.76; in the data set with HUVEC it was 3.34. Besides, the pIC50 in [3] was < 2.99. For the same compound, the Activity result in [4] and in data set [5] was “Not Active” throughout.
Consider `CC(=O)N[C@@H](CCCCN)C(=O)N(CC(=O)N[C@@H](CCCCNC(=N)N)C(=O)N(CC(=O)N[C@@H](CCCCN)C(=O)N(CC(=O)N[C@@H](CCCCNC(=N)N)C(=O)N(CC(=O)N[C@@H](CCCCN)C(=O)N(CC(=O)N[C@@H](CCCCNC(=N)N)C(=O)N(CC(N)=O)Cc1ccccc1)Cc1ccccc1)Cc1ccccc1)Cc1ccccc1)Cc1ccccc1)Cc1ccccc1` (Ac-K[Nphe][hArg][Nphe]K[Nphe][hArg][Nphe]K[Nphe][hArg][Nphe]-NH2), for which the MIC in the data set on Acinetobacter baumannii (setting [9]) came out at 64 µM (≈ 118 µg/mL); against Staphylococcus aureus (ATCC 33591, 18 h) it was 64 µM (≈ 118 µg/mL); in the data set on Escherichia coli [6] (ATCC 25922, 18 h) it was 2 µM (≈ 3.67 µg/mL); against Escherichia coli [7] (CTX-M-15, 18 h) it was 2 µM (≈ 3.67 µg/mL); in the data set on Escherichia coli [8] (setting [10]), 1 µM (≈ 1.84 µg/mL); in the data set with Enterococcus faecium, 32 µM (≈ 58.8 µg/mL). Besides, the pIC50 with HeLa was 3.50; in the data set with Caco-2, < 3.00; in the data set on HepG2 it was 3.16; in [1] it was 3.20; in data set [2], 3.20; in the data set with HUVEC, < 3.00. In [3], the pIC50 was < 2.99. Besides, the Activity result in data set [4] and in [5] was “Not Active” each time.
As to GENTAMICIN, the MIC against Acinetobacter baumannii is > 128 µM; with Staphylococcus aureus it was 0.5 µM; in the data set with Enterococcus faecalis, > 128 µM; against Escherichia coli [6], 0.25 µM; in the data set on Escherichia coli [7], 32 µM; in the data set on Escherichia coli [8], > 128 µM.
Consider `CC(=O)N[C@@H](CCCCN)C(=O)N(CCC(=O)N[C@@H](CCCCNC(=N)N)C(=O)N(CCC(=O)N[C@@H](CCCCN)C(=O)N(CCC(=O)N[C@@H](CCCCNC(=N)N)C(=O)N(CCC(=O)N[C@@H](CCCCN)C(=O)N(CCC(=O)N[C@@H](CCCCNC(=N)N)C(=O)N(CCC(N)=O)[C@@H](C)c1ccccc1)[C@@H](C)c1ccccc1)[C@@H](C)c1ccccc1)[C@@H](C)c1ccccc1)[C@@H](C)c1ccccc1)[C@@H](C)c1ccccc1`, for which the MIC in the data set with Acinetobacter baumannii (setting [9]) was found to be 8 µM (≈ 16 µg/mL); in the data set on Staphylococcus aureus (ATCC 33591, 18 h), 16 µM (≈ 32.1 µg/mL); with Escherichia coli [6] (ATCC 25922, 18 h), 2 µM (≈ 4.01 µg/mL); in the data set on Escherichia coli [7] (CTX-M-15, 18 h), 4 µM (≈ 8.02 µg/mL); against Escherichia coli [8] (setting [10]), 2 µM (≈ 4.01 µg/mL); with Enterococcus faecium, 16 µM (≈ 32.1 µg/mL). Moreover, the pIC50 in the data set on HeLa is 4.41; in the data set on Caco-2 it was 3.48; with HepG2, 4.00; in [1], 3.83; in data set [2], 3.87; with HUVEC it was 3.30. Also, the Activity result in data set [4] and in [5] was “Not Active” in each case.
`CC(=O)N[C@@H](CCCCNC(=N)N)C(=O)N(CCC(=O)N[C@@H](CCCCN)C(=O)N(CCC(=O)N[C@@H](CCCCNC(=N)N)C(=O)N(CCC(=O)N[C@@H](CCCCN)C(=O)N(CCC(=O)N[C@@H](CCCCNC(=N)N)C(=O)N(CCC(N)=O)Cc1ccccc1)Cc1ccccc1)Cc1ccccc1)Cc1ccccc1)Cc1ccccc1`: the minimum inhibitory concentration (MIC) against Acinetobacter baumannii (setting [9]) came out at 128 µM (≈ 209 µg/mL); in the data set with Staphylococcus aureus (ATCC 33591, 18 h) it was 64 µM (≈ 104 µg/mL); in the data set on Escherichia coli [6] (ATCC 25922, 18 h), 8 µM (≈ 13.1 µg/mL); against Escherichia coli [7] (CTX-M-15, 18 h), 16 µM (≈ 26.1 µg/mL); with Escherichia coli [8] (setting [10]), 8 µM (≈ 13.1 µg/mL); with Enterococcus faecium, 128 µM (≈ 209 µg/mL). Besides, the negative-log IC50 (pIC50) in the data set with HeLa is 3.29; with Caco-2, < 3.00; with HepG2, 3.03; in data set [1], < 3.00; in [2], 3.13; with HUVEC, < 3.00. In addition, the Activity entry in data set [4] and in data set [5] was “Not Active” in each case.

The term MIC denotes the lowest concentration that inhibits growth of the organism. A lower MIC goes with a more susceptible organism. The term pIC50 denotes −log10 of the IC50, conventionally taken in molar units. High values mean a small IC50, low ones a large IC50.
